Calls of active or inactive are those of the source. No cut-off for these calls is given here.
Experiments:
[1] = biological target: Apoptosis regulator Bcl-2 (Homo sapiens, UniProt P10415); assay: Inhibition of FAM-Bid peptide binding to Bcl2 (unknown origin) by fluorescence polarization assay
RPMI-8226 = assay: cells; format: functional, cell-based; settings: Homo sapiens, RPMI-8226, 72 h
[2] = biological target: T1, Protein deacetylase HDAC6 (Homo sapiens) (UniProt Q9UBN7); assay: Inhibition of HDAC6 in human RPMI8226 cells assessed as increase in acetylated-tubulin level at 10 uM after 24 hrs by Western blot analysis; format: cell-based
T1 sequence (whole entry): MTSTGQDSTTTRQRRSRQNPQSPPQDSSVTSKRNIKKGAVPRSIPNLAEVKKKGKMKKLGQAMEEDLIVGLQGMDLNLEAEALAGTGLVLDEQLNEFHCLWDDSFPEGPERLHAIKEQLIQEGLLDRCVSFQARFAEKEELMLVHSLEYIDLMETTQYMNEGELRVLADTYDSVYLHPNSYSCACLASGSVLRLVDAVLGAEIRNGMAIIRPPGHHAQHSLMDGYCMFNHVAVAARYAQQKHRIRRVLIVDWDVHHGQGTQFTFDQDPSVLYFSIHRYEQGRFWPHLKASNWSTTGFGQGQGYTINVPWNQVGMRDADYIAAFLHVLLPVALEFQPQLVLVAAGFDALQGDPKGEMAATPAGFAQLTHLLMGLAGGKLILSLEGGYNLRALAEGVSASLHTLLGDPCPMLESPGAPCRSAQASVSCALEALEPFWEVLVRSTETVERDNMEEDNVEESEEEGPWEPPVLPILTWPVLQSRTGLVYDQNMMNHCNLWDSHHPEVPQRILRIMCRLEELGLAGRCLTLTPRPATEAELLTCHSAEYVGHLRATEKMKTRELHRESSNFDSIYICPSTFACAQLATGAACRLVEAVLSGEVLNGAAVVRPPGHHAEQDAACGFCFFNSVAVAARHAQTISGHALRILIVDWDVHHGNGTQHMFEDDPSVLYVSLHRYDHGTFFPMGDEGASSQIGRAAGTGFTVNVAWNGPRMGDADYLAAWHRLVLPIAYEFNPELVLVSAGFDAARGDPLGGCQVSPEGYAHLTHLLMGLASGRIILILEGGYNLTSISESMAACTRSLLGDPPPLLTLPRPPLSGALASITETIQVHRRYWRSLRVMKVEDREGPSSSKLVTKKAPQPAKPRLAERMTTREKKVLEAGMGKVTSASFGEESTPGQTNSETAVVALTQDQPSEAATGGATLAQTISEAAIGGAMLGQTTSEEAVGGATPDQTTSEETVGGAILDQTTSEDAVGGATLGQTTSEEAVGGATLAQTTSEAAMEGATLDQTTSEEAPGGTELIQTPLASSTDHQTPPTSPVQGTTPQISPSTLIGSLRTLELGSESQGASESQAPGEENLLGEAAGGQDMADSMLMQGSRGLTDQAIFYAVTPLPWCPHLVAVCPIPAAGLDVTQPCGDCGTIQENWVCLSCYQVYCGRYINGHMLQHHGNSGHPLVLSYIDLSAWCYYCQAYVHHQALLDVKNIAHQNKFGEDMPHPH
Method in brief: (§1)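 RPMI-8226 cells exposed to compound at 10 μM for 24 h. Acetylated histone H3 and acetylated tubulin were then detected by immunoblot with specific antibodies.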

Histone deacetylase 1 [3] = biological target: T2, Histone deacetylase 1 (Homo sapiens, UniProt Q13547); assay: Inhibition of HDAC1 in human RPMI8226 cells assessed as increase in acetylated-H3 level at 10 uM after 24 hrs by Western blot analysis; format: cell-based; method in brief: as §1
T2 sequence (Q13547 whole entry): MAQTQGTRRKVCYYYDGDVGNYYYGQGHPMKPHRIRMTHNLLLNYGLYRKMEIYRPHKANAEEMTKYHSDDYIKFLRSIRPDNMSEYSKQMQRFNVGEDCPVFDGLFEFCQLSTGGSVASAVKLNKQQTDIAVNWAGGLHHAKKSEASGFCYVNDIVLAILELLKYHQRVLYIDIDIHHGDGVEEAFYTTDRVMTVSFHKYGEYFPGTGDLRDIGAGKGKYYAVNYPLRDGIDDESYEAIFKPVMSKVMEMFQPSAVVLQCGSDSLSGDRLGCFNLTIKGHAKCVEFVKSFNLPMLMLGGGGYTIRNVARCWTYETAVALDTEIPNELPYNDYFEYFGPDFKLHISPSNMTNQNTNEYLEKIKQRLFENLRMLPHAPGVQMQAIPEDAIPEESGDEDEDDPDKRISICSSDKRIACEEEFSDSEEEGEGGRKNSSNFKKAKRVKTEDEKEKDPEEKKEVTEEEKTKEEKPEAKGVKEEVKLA

U-266 = assay: cells; format: functional, cell-based; settings: Homo sapiens, U-266, 72 h
[4] = biological target: T3, Protein deacetylase HDAC6 (Homo sapiens, UniProt Q9UBN7); assay: Inhibition of full length recombinant human N-terminal GST-tagged HDAC6 expressed in baculovirus infected sf9 cells preincubated for 5 mins followed by biotinylated H3K9-Ac substrate addition and measured after 60 mins by HTRF assay
T3 sequence (Q9UBN7 whole entry): T1 sequence (whole entry)

Histone deacetylase 1 [5] = biological target: T2, Histone deacetylase 1; assay: Inhibition of full length recombinant human C-terminal FLAG-tagged HDAC1 expressed in sf9 cells preincubated for 5 mins followed by biotinylated H3K9-Ac substrate addition and measured after 60 mins by HTRF assay
Homo sapiens = organism: Homo sapiens; assay: Selectivity index, ratio of IC50 for full length recombinant human C-terminal FLAG-tagged HDAC1 expressed in sf9 cells to IC50 for full length recombinant human N-terminal GST-tagged HDAC6 expressed in baculovirus infected sf9 cells

Chain of Apoptosis regulator Bcl-2 (P10415 whole entry): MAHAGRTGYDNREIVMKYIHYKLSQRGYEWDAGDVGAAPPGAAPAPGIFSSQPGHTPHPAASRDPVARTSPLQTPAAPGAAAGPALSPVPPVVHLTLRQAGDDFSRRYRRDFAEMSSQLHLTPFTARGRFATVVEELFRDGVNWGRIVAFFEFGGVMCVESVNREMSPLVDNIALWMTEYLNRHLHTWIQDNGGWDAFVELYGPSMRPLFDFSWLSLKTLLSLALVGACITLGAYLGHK

| Structure (SMILES) | IC50 [1] | IC50 (RPMI-8226) | inhibition [2] | inhibition (Histone deacetylase 1 [3]) | IC50 (U-266) | IC50 [4] | IC50 (Histone deacetylase 1 [5]) | Ratio IC50 (Homo sapiens) |
| --- | --- | --- | --- | --- | --- | --- | --- | --- |
| CC1(C)CCC(CN2CCN(c3ccc(C(=O)NS(=O)(=O)c4ccc(NCCCCCCCC(=O)NO)c([N+](=O)[O-])c4)c(Oc4cnc5[nH]ccc5c4)c3)CC2)=C(c2ccc(Cl)cc2)C1 | 250 nM | 200 nM | Active | Active | 8700 nM | 19 nM | 281 nM | > 10 |
| CC1(C)CCC(CN2CCN(c3ccc(C(=O)NS(=O)(=O)c4ccc(NCCCCC(=O)NO)c([N+](=O)[O-])c4)c(Oc4cnc5[nH]ccc5c4)c3)CC2)=C(c2ccc(Cl)cc2)C1 | – | – | – | – | – | > 1000 nM | > 1000 nM | – |
| CC1(C)CCC(CN2CCN(c3ccc(C(=O)NS(=O)(=O)c4ccc(NCC5CCOCC5)c([N+](=O)[O-])c4)c(Oc4cnc5[nH]ccc5c4)c3)CC2)=C(c2ccc(Cl)cc2)C1 [VENETOCLAX] | – | 2700 nM | – | – | 94000 nM | – | – | – |
| CC1(C)CCC(CN2CCN(c3ccc(C(=O)NS(=O)(=O)c4ccc(NCCC(=O)NO)c([N+](=O)[O-])c4)c(Oc4cnc5[nH]ccc5c4)c3)CC2)=C(c2ccc(Cl)cc2)C1 | – | – | – | – | – | > 1000 nM | > 1000 nM | – |
| O=C(CCCCCCNC(=O)c1cnc(N(c2ccccc2)c2ccccc2)nc1)NO [RICOLINOSTAT] | – | 11000 nM | – | – | 21200 nM | – | – | – |
| CC1(C)CCC(CN2CCN(c3ccc(C(=O)NS(=O)(=O)c4ccc(NCC(=O)NO)c([N+](=O)[O-])c4)c(Oc4cnc5[nH]ccc5c4)c3)CC2)=C(c2ccc(Cl)cc2)C1 | – | – | – | – | – | > 1000 nM | > 1000 nM | – |
| CC1(C)CCC(CN2CCN(c3ccc(C(=O)NS(=O)(=O)c4ccc(NCCCCCC(=O)NO)c([N+](=O)[O-])c4)c(Oc4cnc5[nH]ccc5c4)c3)CC2)=C(c2ccc(Cl)cc2)C1 | 230 nM | 300 nM | Active | – | 27100 nM | 28 nM | 847 nM | > 10 |
| CC1(C)CCC(CN2CCN(c3ccc(C(=O)NS(=O)(=O)c4ccc(NCCCC(=O)NO)c([N+](=O)[O-])c4)c(Oc4cnc5[nH]ccc5c4)c3)CC2)=C(c2ccc(Cl)cc2)C1 | – | – | – | – | – | > 1000 nM | > 1000 nM | – |
| CC1(C)CCC(CN2CCN(c3ccc(C(=O)NS(=O)(=O)c4ccc(NCCCCCCC(=O)NO)c([N+](=O)[O-])c4)c(Oc4cnc5[nH]ccc5c4)c3)CC2)=C(c2ccc(Cl)cc2)C1 | 240 nM | 300 nM | Active | – | 9800 nM | 28 nM | 665 nM | > 10 |
